Source: ChEMBL document CHEMBL4354879, “Bioisosteric Discovery of NPA101.3, a Second-Generation RET/VEGFR2 Inhibitor Optimized for Single-Agent Polypharmacology” (J Med Chem, 2020)
The source made the active and inactive calls. No cut-off for these calls is given here.

What was measured:
BaF3 [1] = experiment: Inhibition of NCOA4/RET […] (unknown origin) expressed in mouse BAF3 cells assessed as reduction in RET phosphorylation at Y1062 residue at 0.3 to 30 nM measured after 2 hrs by Western blot analysis; assay type: cell-based; conditions: Homo sapiens
Outline: (§1)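 Ba/F3 cells stably expressing long-isoform RET-51 mutants (electroporation), cultured in RPMI/10% FCS without IL-3; RET phosphorylation read by Western blot with anti-phospho-Y905 and anti-phospho-Y1062 antibodies, ECL detection.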

[2] = Toxicity in BALB/c nu/nu mouse assessed as change in blood urea nitrogen level at 10 mg/kg, po administered daily for 7 days; assay type: organism-based; conditions: in vivo, 168 h
Outline: (§2)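 Mice dosed orally with 10 mg/kg/day for 7 days; standard blood markers of organ damage measured.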

[3] = test system: Proto-oncogene tyrosine-protein kinase receptor Ret (Homo sapiens), P07949 [C634W]; experiment: Inhibition of Ret isoform 9 C634W mutant in human TT cells assessed as reduction in phosphorylation at Y1062 residue at 0.3 to 30 nM measured after 2 hrs by Western blot analysis; assay type: cell-based
[4] = target: Vascular endothelial growth factor receptor 2 (Homo sapiens, UniProt P35968); experiment: Inhibition of recombinant human VEGFR2 expressed in HEK293 cells assessed as reduction in VEGFA-induced VEGFR2 autophosphorylation at 1 to 10 nM preincubated for 2 hrs followed by VEGFA-stimulation and measured after 15 mins by Western blot analysis; assay type: cell-based
Outline: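 HEK293 transiently transfected with human VEGFR2; 36 h post-transfection serum-starved 12 h, compound or vehicle 2 h, then VEGFA 100 ng/mL for 15 min; lysates blotted for phospho-VEGFR2, normalized to total VEGFR2.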

[5] = test system: Proto-oncogene tyrosine-protein kinase receptor Ret (Homo sapiens), P07949 [C634R]; experiment: Inhibition of RET […] C634R mutant (unknown origin) expressed in mouse BAF3 cells assessed as reduction in RET phosphorylation at Y905 residue at 0.3 to 30 nM measured after 2 hrs by Western blot analysis; assay type: cell-based; outline: as §1
[6] = Cytotoxicity against RET deficient human Nthy-ori 3-1 cells supplemented with fresh medium containing compound for every 2 to 3 days measured during compound dosing; assay type: cell-based
Outline: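 Human RET-negative lines were seeded in six-well plates at 10000 cells/well, in 5% FCS (Nthy-ori-3-1) or 10% FCS (BCPAP, 8505-C, CALU-1, A549, PC-9). Drug or vehicle was added the day after plating, with medium changed every 2–3 days. Cells were counted every 2–3 days. IC50 was fitted from the last day of the growth curves.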

[7] = test system: Proto-oncogene tyrosine-protein kinase receptor Ret (Homo sapiens), P07949 [C634R]; experiment: Inhibition of RET isoform 9 C634R mutant (unknown origin) expressed in rat Rat1 assessed as reduction in RET phosphorylation at Y1062 residue at 3 nM measured after 2 hrs by Western blot analysis; assay type: cell-based
Outline: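 RAT1 fibroblasts expressing RET-9 C634R, serum-starved, treated 2 h with 0.1–10.0 nM; 50 μg lysate blotted for RET pY905 and pY1062, normalized to total RET; ECL detection.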

Homo sapiens [8] = species: Homo sapiens; experiment: Inhibition of NCOA4/RET isoform 9 (unknown origin) expressed in mouse NIH/3T3 cells assessed as reduction in RET phosphorylation at Y905 residue at 1 to 100 nM measured after 2 hrs by Western blot analysis; assay type: cell-based
Outline: (§3)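 Serum-starved RAT1 (RET point mutants) or NIH3T3 (RET rearrangements) cells expressing short RET-9 isoform, treated 2 h; 50 μg total lysate immunoblotted with anti-phospho-Y1062 and anti-phospho-Y905 RET antibodies, normalized to total RET; ECL detection. Compound from 50 mM DMSO stock diluted in growth medium.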

[9] = target: T1, SHC-transforming protein 1 (Homo sapiens) (UniProt P29353); experiment: Effect on SHC phosphorylation in RET deficient human Nthy-ori 3-1 cells at 1 to 100 nM measured after 2 hrs by western blot analysis
T1 sequence (whole entry): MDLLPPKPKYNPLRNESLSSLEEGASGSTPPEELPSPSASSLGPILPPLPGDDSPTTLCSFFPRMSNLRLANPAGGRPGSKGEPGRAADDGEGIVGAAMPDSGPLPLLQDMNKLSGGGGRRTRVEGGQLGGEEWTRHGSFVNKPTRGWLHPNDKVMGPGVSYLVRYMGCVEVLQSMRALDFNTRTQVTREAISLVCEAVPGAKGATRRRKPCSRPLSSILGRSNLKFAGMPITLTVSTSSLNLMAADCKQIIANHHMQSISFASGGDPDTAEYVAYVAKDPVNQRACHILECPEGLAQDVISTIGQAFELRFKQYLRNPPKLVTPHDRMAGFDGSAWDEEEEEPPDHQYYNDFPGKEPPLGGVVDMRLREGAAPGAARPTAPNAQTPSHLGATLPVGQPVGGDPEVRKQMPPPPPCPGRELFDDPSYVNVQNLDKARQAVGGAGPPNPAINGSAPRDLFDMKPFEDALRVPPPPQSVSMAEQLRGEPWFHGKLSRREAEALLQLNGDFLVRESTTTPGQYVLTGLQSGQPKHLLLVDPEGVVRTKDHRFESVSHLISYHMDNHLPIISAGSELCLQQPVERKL

[10] = target: High affinity nerve growth factor receptor (Homo sapiens, UniProt P04629); experiment: Binding affinity to wild-type human partial length TRKA (G475 to G790 residues) expressed in mammalian expression system at 100 nM by Kinomescan method relative to control
Mus musculus = experiment: In vivo inhibition of VEGFR2 in BALB/c nu/nu mouse implanted with mouse NIH/3T3 cells harboring RET isoform 9 C634R mutant assessed as reduction in VEGFR2 phosphorylation at 3 mg/kg, po administered once daily via gavage for 3 days measured 3 hrs post-last dose by Western blot analysis; assay type: functional, organism-based
[11] = Drug metabolism in BALB/c nu/nu mouse assessed as formation of demethylated metabolite at 10 mg/kg, po measured after 1 to 4 hrs by LC-MS analysis; assay type: ADME, organism-based; conditions: in vivo
[12] = target: MAP kinase-interacting serine/threonine-protein kinase 2 (Homo sapiens) (UniProt Q9HBH9); experiment: Binding affinity to wild-type human partial length MKNK2 (G63 to S388 residues) expressed in mammalian expression system at 100 nM by Kinomescan method relative to control
BCPAP = experiment: Effect on MAPK phosphorylation in RET deficient human BCPAP cells at 1 to 100 nM measured after 2 hrs by western blot analysis; assay type: cell-based
[13] = Toxicity in BALB/c nu/nu mouse assessed as change in phosphorus level at 10 mg/kg, po administered daily for 7 days; assay type: organism-based; conditions: in vivo, 168 h
[14] = Toxicity in BALB/c nu/nu mouse assessed as change in alanine transaminase level at 10 mg/kg, po administered daily for 7 days; assay type: organism-based; conditions: in vivo, 168 h; outline: as §2
BaF3 [15] = experiment: Inhibition of NCOA4/RET […] (unknown origin) expressed in mouse BAF3 cells assessed as reduction in RET phosphorylation at Y905 residue at 0.3 to 30 nM measured after 2 hrs by Western blot analysis; assay type: cell-based; conditions: Homo sapiens; outline: as §1
Homo sapiens [16] = species: Homo sapiens; experiment: Inhibition of CCDC6/RET isoform 9 (unknown origin) expressed in mouse NIH/3T3 cells assessed as reduction in RET phosphorylation at Y905 residue at 1 to 100 nM measured after 2 hrs by Western blot analysis; assay type: cell-based; outline: as §3

Sequence of Proto-oncogene tyrosine-protein kinase receptor Ret (Homo sapiens), P07949 [C634R] (P07949 whole entry C634R, canonical isoform): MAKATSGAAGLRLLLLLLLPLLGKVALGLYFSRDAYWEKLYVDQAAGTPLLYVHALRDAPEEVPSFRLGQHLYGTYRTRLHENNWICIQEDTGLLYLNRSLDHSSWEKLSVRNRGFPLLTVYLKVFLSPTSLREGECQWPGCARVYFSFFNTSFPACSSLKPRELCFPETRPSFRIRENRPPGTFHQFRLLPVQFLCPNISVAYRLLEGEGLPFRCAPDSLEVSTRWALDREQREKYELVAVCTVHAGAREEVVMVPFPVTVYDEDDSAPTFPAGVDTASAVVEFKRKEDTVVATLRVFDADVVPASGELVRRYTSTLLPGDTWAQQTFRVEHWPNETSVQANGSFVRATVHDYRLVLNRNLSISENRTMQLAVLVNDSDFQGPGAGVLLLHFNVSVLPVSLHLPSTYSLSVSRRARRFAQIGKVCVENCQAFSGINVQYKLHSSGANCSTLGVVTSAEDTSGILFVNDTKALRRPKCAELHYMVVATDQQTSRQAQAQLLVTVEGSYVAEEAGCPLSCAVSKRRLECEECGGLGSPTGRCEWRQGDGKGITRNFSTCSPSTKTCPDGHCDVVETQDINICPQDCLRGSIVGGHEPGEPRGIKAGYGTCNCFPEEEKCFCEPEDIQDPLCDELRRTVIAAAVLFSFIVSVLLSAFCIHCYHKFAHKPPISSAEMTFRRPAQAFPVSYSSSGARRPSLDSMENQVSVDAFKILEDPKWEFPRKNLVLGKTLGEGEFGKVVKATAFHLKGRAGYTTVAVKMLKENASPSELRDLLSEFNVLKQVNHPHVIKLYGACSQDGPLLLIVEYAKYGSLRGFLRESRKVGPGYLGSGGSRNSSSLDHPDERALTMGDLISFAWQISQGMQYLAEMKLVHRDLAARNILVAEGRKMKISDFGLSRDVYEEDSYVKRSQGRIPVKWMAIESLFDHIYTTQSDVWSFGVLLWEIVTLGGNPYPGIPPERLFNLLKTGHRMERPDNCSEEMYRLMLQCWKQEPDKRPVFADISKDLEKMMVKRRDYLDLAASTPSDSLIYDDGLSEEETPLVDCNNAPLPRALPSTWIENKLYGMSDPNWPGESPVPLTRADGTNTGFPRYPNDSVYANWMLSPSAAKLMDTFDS
Sequence of Proto-oncogene tyrosine-protein kinase receptor Ret (Homo sapiens), P07949 [C634W] (P07949 whole entry C634W, canonical isoform): as the sequence (P07949 whole entry C634R, canonical isoform) above, with R634W counted along it
Sequence of Vascular endothelial growth factor receptor 2 (P35968 whole entry): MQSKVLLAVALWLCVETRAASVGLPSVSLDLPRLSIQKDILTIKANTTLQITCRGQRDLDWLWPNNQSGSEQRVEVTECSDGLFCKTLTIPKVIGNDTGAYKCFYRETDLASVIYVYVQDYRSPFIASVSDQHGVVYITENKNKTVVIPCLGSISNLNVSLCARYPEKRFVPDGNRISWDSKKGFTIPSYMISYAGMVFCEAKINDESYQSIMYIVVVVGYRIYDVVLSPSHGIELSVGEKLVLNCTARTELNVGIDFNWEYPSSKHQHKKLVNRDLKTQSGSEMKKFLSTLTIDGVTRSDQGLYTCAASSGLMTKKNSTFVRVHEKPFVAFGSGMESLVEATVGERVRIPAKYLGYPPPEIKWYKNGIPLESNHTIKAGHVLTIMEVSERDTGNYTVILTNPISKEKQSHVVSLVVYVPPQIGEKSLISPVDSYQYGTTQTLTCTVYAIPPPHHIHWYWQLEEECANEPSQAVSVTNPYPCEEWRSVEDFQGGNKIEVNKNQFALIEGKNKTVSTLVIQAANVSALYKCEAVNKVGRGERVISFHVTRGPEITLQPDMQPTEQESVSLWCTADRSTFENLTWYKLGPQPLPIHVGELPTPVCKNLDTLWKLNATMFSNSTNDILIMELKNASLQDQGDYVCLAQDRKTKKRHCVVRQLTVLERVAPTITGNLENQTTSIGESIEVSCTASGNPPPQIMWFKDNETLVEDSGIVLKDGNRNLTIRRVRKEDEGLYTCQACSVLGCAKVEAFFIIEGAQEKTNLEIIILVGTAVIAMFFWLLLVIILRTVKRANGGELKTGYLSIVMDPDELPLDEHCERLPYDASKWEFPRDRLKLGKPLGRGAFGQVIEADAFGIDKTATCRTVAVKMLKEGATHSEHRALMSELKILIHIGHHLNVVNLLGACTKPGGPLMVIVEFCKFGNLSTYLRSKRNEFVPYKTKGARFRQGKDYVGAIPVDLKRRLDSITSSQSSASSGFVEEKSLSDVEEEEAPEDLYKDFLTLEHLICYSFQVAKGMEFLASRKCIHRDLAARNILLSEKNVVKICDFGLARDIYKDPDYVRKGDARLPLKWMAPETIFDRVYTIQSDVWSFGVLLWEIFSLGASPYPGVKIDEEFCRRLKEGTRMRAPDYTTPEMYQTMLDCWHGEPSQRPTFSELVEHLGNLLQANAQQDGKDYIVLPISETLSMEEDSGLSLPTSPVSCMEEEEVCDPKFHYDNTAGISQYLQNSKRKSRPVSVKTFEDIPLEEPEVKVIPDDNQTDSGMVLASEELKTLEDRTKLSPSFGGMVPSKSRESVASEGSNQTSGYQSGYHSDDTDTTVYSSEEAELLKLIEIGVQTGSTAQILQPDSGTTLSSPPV
Sequence of High affinity nerve growth factor receptor (P04629 33-796 limits assumed): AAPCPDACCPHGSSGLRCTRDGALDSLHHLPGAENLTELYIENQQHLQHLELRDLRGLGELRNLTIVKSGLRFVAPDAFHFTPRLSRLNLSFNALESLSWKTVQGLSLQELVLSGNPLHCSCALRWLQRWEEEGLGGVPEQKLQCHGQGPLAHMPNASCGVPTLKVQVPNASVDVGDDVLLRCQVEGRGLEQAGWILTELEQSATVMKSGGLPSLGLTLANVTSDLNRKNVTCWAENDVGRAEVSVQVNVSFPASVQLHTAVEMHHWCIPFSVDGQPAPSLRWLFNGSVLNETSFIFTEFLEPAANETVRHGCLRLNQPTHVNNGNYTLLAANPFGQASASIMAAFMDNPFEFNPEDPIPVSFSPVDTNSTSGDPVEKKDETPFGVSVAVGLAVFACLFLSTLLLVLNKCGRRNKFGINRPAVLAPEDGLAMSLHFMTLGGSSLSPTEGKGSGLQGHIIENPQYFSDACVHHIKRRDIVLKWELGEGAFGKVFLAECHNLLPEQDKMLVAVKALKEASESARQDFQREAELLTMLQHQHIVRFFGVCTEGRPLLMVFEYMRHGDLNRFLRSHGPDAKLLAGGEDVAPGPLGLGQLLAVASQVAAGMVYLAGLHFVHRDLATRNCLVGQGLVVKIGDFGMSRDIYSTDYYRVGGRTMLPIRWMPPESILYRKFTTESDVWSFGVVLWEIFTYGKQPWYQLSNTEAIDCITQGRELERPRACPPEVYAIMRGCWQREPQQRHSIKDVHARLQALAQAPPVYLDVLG
Sequence of MAP kinase-interacting serine/threonine-protein kinase 2 (Homo sapiens) (Q9HBH9 whole entry, looked up, the tested form may be a part): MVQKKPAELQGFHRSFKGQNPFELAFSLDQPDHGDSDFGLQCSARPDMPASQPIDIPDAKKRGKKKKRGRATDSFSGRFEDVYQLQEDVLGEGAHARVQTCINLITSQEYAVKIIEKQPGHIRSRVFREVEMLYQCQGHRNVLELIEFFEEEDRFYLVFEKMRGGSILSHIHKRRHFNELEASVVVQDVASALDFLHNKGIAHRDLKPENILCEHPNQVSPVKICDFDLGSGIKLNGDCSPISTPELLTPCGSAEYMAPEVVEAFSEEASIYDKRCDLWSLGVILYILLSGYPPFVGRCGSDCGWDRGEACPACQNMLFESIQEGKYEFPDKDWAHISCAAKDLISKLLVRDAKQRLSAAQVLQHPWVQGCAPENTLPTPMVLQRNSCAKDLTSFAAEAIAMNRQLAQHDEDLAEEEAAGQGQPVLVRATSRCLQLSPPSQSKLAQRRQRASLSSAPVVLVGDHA

With CC(C)(C)c1cc(NC(=O)Cc2ccc(-n3cnc4cc(-c5ccc(S(C)(=O)=O)cc5)ccc43)cc2)no1 the inhibition (BaF3 [1]) was “Active”, the Activity [2] was “Non-Toxic” and the inhibition [3] was “Active”. The inhibition [4] was “Active”, the inhibition [5] was “Active” and the IC50 [6] was > 100 nM. For the same molecule, the inhibition [7] was 100%, the inhibition (Homo sapiens [8]) was “Active” and the Activity [9] was “inactive”. For the same molecule, the Activity [10] was > 90%, the inhibition (Mus musculus) was “Active” and the Drug metabolism [11] was “Metabolite_Notdetected”. For the same molecule, the Activity [12] was > 90%, the Activity (BCPAP) was “inactive” and the Activity [13] was “Non-Toxic”. The Activity [14] was “Non-Toxic”, the inhibition (BaF3 [15]) was “Active” and the inhibition (Homo sapiens [16]) was “Active”.
